From ChEMBL document CHEMBL3045249, “Synthesis of glucose-fipronil conjugate and its phloem mobility” (J Agric Food Chem, 2011)
In brackets after ≈: the same amount, converted by molar mass.

How the values were obtained:
Phloem [1] = test: Phloem mobility in Ricinus communis (castor bean) seedlings phloem sap assessed as drug level at 200 uM measured 8 hr post dose by DiBAC4 indicator based flow cytometry; assay type: ADME
Procedure, shortened: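 Protoplasts from cotyledons were isolated by 4 h digestion at 28 °C in cellulase/pectinase with 0.6 M mannitol and MES pH 5.8. They were suspended in buffer with 200 μM compound, or none for control, and shaken at 28 °C for 8 h. Every 2 h, samples were stained with 2 μM DiBAC4(3) for 30 min. Fluorescence of 20000 viable cells was read by flow cytometry (ex 488/em 530 nm) and expressed relative to fresh cells; n = 3, Duncan's test.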

Phloem [2] = test: Phloem mobility in Ricinus communis (castor bean) seedlings phloem sap assessed as drug level at 200 uM by HPLC-MS method; assay type: ADME
Procedure, shortened: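 Six-day castor bean seedlings, endosperm removed. After 1 h the hypocotyl was severed and phloem sap collected from the upper hypocotyl. Sap was analysed by C18 HPLC (acetonitrile/water 50:50, 1.0 mL/min, 210 nm, 25 °C) with external calibration; identity was confirmed by positive-ion APCI-MS.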

Plutella xylostella = test: Insecticidal activity against Plutella xylostella (diamondback moth) third-instar larvae measured 24 hr post dose by leaf disk dipping assay; assay type: functional; details: foliar
Procedure, shortened: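 Third-instar larvae, leaf disk dip. Compounds were dissolved in acetone and suspended in water with 0.1% Tween 80. 5.5 cm leaf disks were dipped 30 s and air-dried 2 h, then 10 larvae were placed per dish. Control was 10% acetone/0.1% Tween 80. Incubation at 26 ± 2 °C, 70% RH, 16:8 h light/dark; five replicates. Mortality was scored at 24 h and LC50 derived with 95% confidence limits.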

Root [3] = test: Drug metabolism in adult Ricinus communis (castor bean) roots assessed as compound conversion to fipronil at 2 mM measured 48 to 72 hr post treatment; assay type: ADME; details: 2000 µM
Procedure, shortened: (§1)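 Adult castor bean plants. On each of two fully expanded leaves, 100 mm2 of the adaxial surface was abraded with a Celite slurry, rinsed and blotted dry. 200 μL of aqueous GTF in 0.1% Tween 80/10% acetone was applied per leaf; vehicle alone served as control. After 48 and 72 h, plants were cut into apical leaves, upper stem, lower stem and roots (three replicates). 2 g tissue was acetone-extracted with 15 min sonication. Fipronil was quantified by C18 HPLC (acetonitrile/water 50:50, 1.0 mL/min, 210 nm) against external calibration.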

Root [4] = test: Drug metabolism in adult Ricinus communis (castor bean) roots assessed as compound conversion to fipronil at 2 mM measured 48 to 72 hr post treatment by HPLC-MS method; assay type: ADME; details: 2000 µM; procedure, shortened: as §1
Lower stem [5] = test: Drug metabolism in adult Ricinus communis (castor bean) lower stem assessed as compound conversion to fipronil at 2 mM measured 48 to 72 hr post treatment; assay type: ADME; details: 2000 µM; procedure, shortened: as §1
Phloem [6] = test: Phloem mobility in Ricinus communis (castor bean) seedlings phloem sap assessed as drug level at 200 uM measured 7 hr post dose by DiBAC4 indicator based flow cytometry relative to untreated control; assay type: ADME
Apical leaf [7] = test: Drug metabolism in adult Ricinus communis (castor bean) apical leaves assessed as compound conversion to fipronil at 2 mM measured 48 to 72 hr post treatment by HPLC-MS method; assay type: ADME; details: 2000 µM; procedure, shortened: as §1
Apical leaf [8] = test: Drug metabolism in adult Ricinus communis (castor bean) apical leaves assessed as compound conversion to fipronil at 2 mM measured 48 to 72 hr post treatment; assay type: ADME; details: 2000 µM; procedure, shortened: as §1
Lower stem [9] = test: Drug metabolism in adult Ricinus communis (castor bean) lower stem assessed as compound conversion to fipronil at 2 mM measured 48 to 72 hr post treatment by HPLC-MS method; assay type: ADME; details: 2000 µM; procedure, shortened: as §1
Upper stem [10] = test: Drug metabolism in adult Ricinus communis (castor bean) upper stem assessed as compound conversion to fipronil at 2 mM measured 48 to 72 hr post treatment by HPLC-MS method; assay type: ADME; details: 2000 µM; procedure, shortened: as §1
Phloem [11] = test: Phloem mobility in Ricinus communis (castor bean) seedlings phloem sap assessed as drug level at 200 uM measured 3.5 hr post dose by DiBAC4 indicator based flow cytometry relative to untreated control; assay type: ADME
Upper stem [12] = test: Drug metabolism in adult Ricinus communis (castor bean) upper stem assessed as compound conversion to fipronil at 2 mM measured 48 to 72 hr post treatment; assay type: ADME; details: 2000 µM; procedure, shortened: as §1

| Structure (SMILES) | Drug mobility (Phloem [1]) | Drug mobility (Phloem [2]) | LC50 (Plutella xylostella) [µg/mL] | Drug metabolism (Root [3]) | Drug metabolism (Root [4]) | Drug metabolism (Lower stem [5]) | fold change (FC) (Phloem [6]) | Drug metabolism (Apical leaf [7]) | Drug metabolism (Apical leaf [8]) | Drug metabolism (Lower stem [9]) | Drug metabolism (Upper stem [10]) | fold change (FC) (Phloem [11]) | Drug metabolism (Upper stem [12]) |
| --- | --- | --- | --- | --- | --- | --- | --- | --- | --- | --- | --- | --- | --- |
| N#Cc1nn(-c2c(Cl)cc(C(F)(F)F)cc2Cl)c(N)c1[S+]([O-])C(F)(F)F (stereo not given) [FIPRONIL] | Not Active | Not Active | 21.4 (≈ 48.9 µM) | – | – | – | – | – | – | – | – | – | – |
| N#Cc1nn(-c2c(Cl)cc(C(F)(F)F)cc2Cl)c(NCc2cn([C@@H]3O[C@H](CO)[C@@H](O)[C@H](O)[C@H]3O)nn2)c1[S+]([O-])C(F)(F)F (stereo not given in full) | Active | Active | – | Active | Active | Active | 0.45 | Active | Active | Active | Active | 0.25 | Active |
